Data as given in ChEMBL document CHEMBL2163204, “Synthesis and nicotinic acetylcholine receptor in vitro and in vivo pharmacological properties of 2'-fluoro-3'-(substituted phenyl)deschloroepibatidine analogues of 2'-fluoro-3'-(4-nitrophenyl)deschloroepibatidine” (J Med Chem, 2012).

How the values were obtained:
Mus musculus [1] = assay: Effect on spontaneous locomotor activity in mouse at 10 mg/kg, sc after 5 mins by photocell based method; assay type: functional; settings: route subcutaneous
Procedure, shortened: (§1)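 Mice put into photocell activity cages 5 min after s.c. saline or compound. Beam interruptions counted over the next 10 min.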

Mus musculus [2] = assay: Effect on hypothermia in mouse assessed as variation in rectal temperature at 10 mg/kg, sc measured after 30 mins by thermister probe based method; assay type: functional; settings: route subcutaneous
Procedure, shortened: (§2)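 Rectal temperature measured by thermistor probe inserted 24 mm, before and 30 min after s.c. saline or compound. Change computed for each mouse. Room temperature 21–24 °C.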

Mus musculus [3] = assay: Antinociception activity in mouse assessed as reaction time taken for jumping or licking paws at 10 mg/kg, sc after 5 mins by hot plate method; assay type: functional; settings: route subcutaneous
Procedure, shortened: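 Mice placed on a 55 °C hot plate; latency is time to jump or paw-lick. Two baseline latencies taken at least 10 min apart. Tested 5 min after s.c. dosing. %MPE computed with a 40 s maximum. Eight mice per dose.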

[4] = target: Neuronal acetylcholine receptor subunit alpha-7 (Rattus norvegicus) (UniProt Q05941); assay: Antagonist activity at rat alpha7 nAChR expressed in Xenopus laevis oocytes assessed as inhibition of acetylcholine-induced response at 100 uM after 2 to 6 days by two electrode voltage clamp assay; assay type: functional, cell-based; settings: Oocyte
Neuronal acetylcholine receptor subunit alpha-7 (Rattus norvegicus), sequence (Q05941 whole entry, the tested form may be a part): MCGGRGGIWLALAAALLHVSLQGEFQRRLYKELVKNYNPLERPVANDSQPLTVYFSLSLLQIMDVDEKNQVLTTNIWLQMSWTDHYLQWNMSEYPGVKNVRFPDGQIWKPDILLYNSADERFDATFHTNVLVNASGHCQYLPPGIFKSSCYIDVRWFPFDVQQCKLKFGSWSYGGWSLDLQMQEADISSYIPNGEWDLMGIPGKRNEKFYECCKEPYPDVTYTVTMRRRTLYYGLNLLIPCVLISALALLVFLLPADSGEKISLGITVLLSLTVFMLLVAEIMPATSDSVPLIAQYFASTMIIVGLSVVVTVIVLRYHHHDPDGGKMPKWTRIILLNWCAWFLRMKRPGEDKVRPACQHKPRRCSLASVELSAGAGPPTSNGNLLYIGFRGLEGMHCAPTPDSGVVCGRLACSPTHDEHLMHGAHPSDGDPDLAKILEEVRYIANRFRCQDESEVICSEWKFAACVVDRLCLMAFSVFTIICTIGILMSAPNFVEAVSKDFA

[5] = target: T1, Neuronal acetylcholine receptor; alpha3/beta4 (Rattus norvegicus) (UniProt P04757+P12392); assay: Antagonist activity at rat alpha3beta4 nAChR expressed in Xenopus laevis oocytes assessed as inhibition of acetylcholine-induced response at 100 uM after 2 to 6 days by two electrode voltage clamp assay; assay type: functional, cell-based; settings: Oocyte
Procedure, shortened: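 Xenopus oocytes expressing rat nAChRs (α4β2 and α3β4 subunits injected at 1:1), recorded by two-electrode voltage clamp in ND96 (pH 7.5) at 20–25 °C. […] Current compared with the mean of three preceding ACh-alone responses and given as % remaining.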

[6] = target: T2, Neuronal acetylcholine receptor; alpha4/beta2 (Rattus norvegicus) (UniProt P09483+P12390); assay: Antagonist activity at rat alpha4beta2 nAChR expressed in Xenopus laevis oocytes assessed as inhibition of acetylcholine-induced response at 100 uM after 2 to 6 days by two electrode voltage clamp assay; assay type: functional, cell-based; settings: Oocyte
Procedure, shortened: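 Xenopus oocytes expressing rat nAChRs (α4β2 and α3β4 subunits injected at 1:1), recorded by two-electrode voltage clamp in ND96 (pH 7.5) at 20–25 °C. Current compared with the mean of three preceding ACh-alone responses and given as % remaining.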

[7] = target: Neuronal acetylcholine receptor subunit alpha-7 (Rattus norvegicus) (UniProt Q05941); assay: Agonist activity at rat alpha7 nAChR expressed in Xenopus laevis oocytes at 100 uM after 2 to 6 days by two electrode voltage clamp assay relative to acetylcholine; assay type: functional, cell-based; settings: Oocyte
Procedure, shortened: (§3)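 Two-electrode voltage clamp on Xenopus oocytes injected with rat subunit cRNA (α3β4 at 1:1 molar ratio), incubated at 19 °C in modified Barth's saline (pH 7.6). Oocytes perfused with ND96 (pH 7.5) at 20–25 °C. 100 µM compound applied for 15 s (α3β4) or 5 s (α7), 3-min washes. Response compared with the mean of three preceding ACh applications and expressed as % of maximal ACh response.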

[8] = target: T1, Neuronal acetylcholine receptor; alpha3/beta4 (Rattus norvegicus); assay: Agonist activity at rat alpha3beta4 nAChR expressed in Xenopus laevis oocytes at 100 uM after 2 to 6 days by two electrode voltage clamp assay relative to acetylcholine; assay type: functional, cell-based; settings: Oocyte; procedure, shortened: as §3
[9] = target: T2, Neuronal acetylcholine receptor; alpha4/beta2 (Rattus norvegicus); assay: Agonist activity at rat alpha4beta2 nAChR expressed in Xenopus laevis oocytes at 100 uM after 2 to 6 days by two electrode voltage clamp assay relative to acetylcholine; assay type: functional, cell-based; settings: Oocyte
[10] = target: T3, Neuronal acetylcholine receptor subunit alpha-7 (Rattus norvegicus, UniProt Q05941); assay: Displacement of [125I]iodoMLA from rat cerebral cortex alpha7 nAChR at 50 nM incubated for 2 hrs by microplate scintillation assay; assay type: tissue-based
T3 sequence (Q05941 whole entry): as the sequence (Q05941 whole entry, the tested form may be a part) above
Procedure, shortened: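 Rat cerebral cortex membranes (3 mg wet weight) in Tris assay buffer pH 7.4. Run in triplicate, 2 h on ice. Nonspecific binding with 300 µM (–)-nicotine. Filtered onto BSA-presoaked GF/B and counted by microplate scintillation.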

[11] = Displacement of [3H]epibatidine from rat cerebral cortex alpha4beta2* nAChR incubated for 4 hrs by liquid scintillation assay; assay type: tissue-based
Procedure, shortened: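 Washed rat cerebral cortex membranes (3 mg wet weight) in 50 mM Tris pH 7.4 with 120 mM NaCl, 5 mM KCl, 2 mM CaCl2, 1 mM MgCl2. 4 h at room temperature. Nonspecific binding with 300 µM (–)-nicotine. Filtration on PEI-soaked GF/B. Ki from IC50 by Cheng–Prusoff.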

Mus musculus [12] = assay: Antagonist activity in sc dosed mouse assessed as inhibition of nicotine-induced antinociception after 5 mins by hot plate method; assay type: functional
Mus musculus [13] = assay: Antagonist activity in sc dosed mouse assessed as inhibition of nicotine-induced antinociception after 5 mins by tail flick method; assay type: functional
Mus musculus [14] = assay: Effect on spontaneous locomotor activity in sc dosed mouse after 5 mins by photocell based method; assay type: functional; procedure, shortened: as §1
Mus musculus [15] = assay: Effect on hypothermia in sc dosed mouse assessed as variation in rectal temperature measured after 30 mins by thermister probe based method; assay type: functional; settings: 0.5 h; procedure, shortened: as §2
Mus musculus [16] = assay: Antinociception activity in sc dosed mouse after 5 mins by tail-flick method
Mus musculus [17] = assay: Antinociception activity in sc dosed mouse assessed as reaction time taken for jumping or licking paws after 5 mins by hot plate method
Mus musculus [18] = assay: Antinociception activity in mouse at 10 mg/kg, sc after 5 mins by tail-flick method; assay type: functional; settings: route subcutaneous
Procedure, shortened: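 Mouse tail-flick: baseline latency 2–4 s, 10 s cutoff, tested 5 min after s.c. injection. %MPE = (test−control)/(10−control)×100. Eight to twelve mice per dose.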

[19] = target: T3, Neuronal acetylcholine receptor subunit alpha-7; assay: Antagonist activity at rat alpha7 nAChR expressed in Xenopus laevis oocytes assessed as inhibition of acetylcholine-induced response after 2 to 6 days by two electrode voltage clamp assay; assay type: functional, cell-based, Oocyte
[20] = target: Neuronal acetylcholine receptor; alpha4/beta2 (Rattus norvegicus, UniProt P09483+P12390); assay: Antagonist activity at rat alpha4beta2 nAChR expressed in Xenopus laevis oocytes assessed as inhibition of acetylcholine-induced response after 2 to 6 days by two electrode voltage clamp assay; assay type: functional, cell-based, Oocyte
Neuronal acetylcholine receptor; alpha4/beta2, sequence (P09483 whole entry): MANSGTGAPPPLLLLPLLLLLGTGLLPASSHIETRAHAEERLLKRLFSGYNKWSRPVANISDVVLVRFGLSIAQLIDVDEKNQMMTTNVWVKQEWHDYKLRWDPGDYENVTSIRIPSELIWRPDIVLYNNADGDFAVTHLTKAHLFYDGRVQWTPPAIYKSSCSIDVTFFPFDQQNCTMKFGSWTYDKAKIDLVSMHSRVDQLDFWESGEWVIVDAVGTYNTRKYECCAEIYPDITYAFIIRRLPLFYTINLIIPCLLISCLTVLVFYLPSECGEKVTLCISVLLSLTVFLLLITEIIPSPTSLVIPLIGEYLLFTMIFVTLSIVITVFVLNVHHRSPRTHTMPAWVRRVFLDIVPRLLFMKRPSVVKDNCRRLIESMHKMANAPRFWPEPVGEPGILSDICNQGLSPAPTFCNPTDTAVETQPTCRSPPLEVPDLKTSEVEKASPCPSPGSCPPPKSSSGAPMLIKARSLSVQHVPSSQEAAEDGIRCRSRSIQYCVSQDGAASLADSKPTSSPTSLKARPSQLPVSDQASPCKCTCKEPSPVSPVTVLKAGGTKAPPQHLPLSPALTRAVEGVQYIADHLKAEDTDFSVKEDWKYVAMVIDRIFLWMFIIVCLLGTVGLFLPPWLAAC
Neuronal acetylcholine receptor; alpha4/beta2, sequence (P12390 whole entry): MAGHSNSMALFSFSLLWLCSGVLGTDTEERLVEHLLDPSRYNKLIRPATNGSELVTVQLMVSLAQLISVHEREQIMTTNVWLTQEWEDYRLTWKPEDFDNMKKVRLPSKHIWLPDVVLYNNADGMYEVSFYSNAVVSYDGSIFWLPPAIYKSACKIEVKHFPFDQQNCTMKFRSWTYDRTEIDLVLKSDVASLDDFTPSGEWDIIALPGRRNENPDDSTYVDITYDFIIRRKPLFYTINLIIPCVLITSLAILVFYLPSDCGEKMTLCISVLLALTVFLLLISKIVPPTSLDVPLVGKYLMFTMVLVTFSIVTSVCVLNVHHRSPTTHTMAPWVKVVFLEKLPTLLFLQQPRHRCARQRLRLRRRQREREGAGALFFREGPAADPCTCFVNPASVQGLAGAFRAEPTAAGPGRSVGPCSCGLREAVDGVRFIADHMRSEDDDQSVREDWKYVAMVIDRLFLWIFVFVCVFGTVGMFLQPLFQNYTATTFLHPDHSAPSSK

[21] = target: Neuronal acetylcholine receptor; alpha3/beta4 (Rattus norvegicus, UniProt P04757+P12392); assay: Antagonist activity at rat alpha3beta4 nAChR expressed in Xenopus laevis oocytes assessed as inhibition of acetylcholine-induced response after 2 to 6 days by two electrode voltage clamp assay; assay type: functional, cell-based, Oocyte
Neuronal acetylcholine receptor; alpha3/beta4, sequence (P04757 whole entry): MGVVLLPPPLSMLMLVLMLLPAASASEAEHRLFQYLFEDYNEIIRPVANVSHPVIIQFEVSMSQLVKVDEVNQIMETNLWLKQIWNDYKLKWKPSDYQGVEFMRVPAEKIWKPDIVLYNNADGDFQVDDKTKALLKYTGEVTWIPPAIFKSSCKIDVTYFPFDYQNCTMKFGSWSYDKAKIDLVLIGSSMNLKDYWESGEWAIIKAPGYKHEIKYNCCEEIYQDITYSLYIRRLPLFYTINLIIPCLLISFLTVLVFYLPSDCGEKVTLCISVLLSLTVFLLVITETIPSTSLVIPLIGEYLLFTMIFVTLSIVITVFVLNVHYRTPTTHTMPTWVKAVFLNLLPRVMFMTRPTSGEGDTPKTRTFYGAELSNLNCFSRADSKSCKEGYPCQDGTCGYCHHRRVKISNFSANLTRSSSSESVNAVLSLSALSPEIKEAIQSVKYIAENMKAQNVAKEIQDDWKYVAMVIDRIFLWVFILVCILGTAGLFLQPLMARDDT
Neuronal acetylcholine receptor; alpha3/beta4, sequence (P12392 whole entry): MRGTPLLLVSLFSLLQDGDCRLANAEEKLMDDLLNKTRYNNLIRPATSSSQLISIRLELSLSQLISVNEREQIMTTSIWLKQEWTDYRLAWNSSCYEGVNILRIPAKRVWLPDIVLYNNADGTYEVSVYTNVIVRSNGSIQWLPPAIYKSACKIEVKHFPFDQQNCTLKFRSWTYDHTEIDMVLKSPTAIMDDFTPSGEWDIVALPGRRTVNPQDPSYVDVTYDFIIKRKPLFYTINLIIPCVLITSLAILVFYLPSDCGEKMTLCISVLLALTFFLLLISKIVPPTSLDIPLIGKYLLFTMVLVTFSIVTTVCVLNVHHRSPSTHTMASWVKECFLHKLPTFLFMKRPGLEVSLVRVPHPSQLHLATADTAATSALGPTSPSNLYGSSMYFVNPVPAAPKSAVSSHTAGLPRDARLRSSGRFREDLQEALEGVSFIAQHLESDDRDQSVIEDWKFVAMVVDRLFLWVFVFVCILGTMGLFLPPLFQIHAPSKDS

Mus musculus [22] = assay: Antagonist activity in mouse assessed as inhibition of nicotine-induced antinociception at 10000 ug/kg, sc after 5 mins by hot plate method; assay type: functional
Mus musculus [23] = assay: Antagonist activity in mouse assessed as inhibition of nicotine-induced antinociception at 2000 ug/kg, sc after 5 mins by hot plate method; assay type: functional

| Compound | Activity (Mus musculus [1]) [%] | Activity (Mus musculus [2]) [%] | Activity (Mus musculus [3]) [%] | inhibition [4] [%] | inhibition [5] [%] | inhibition [6] [%] | %max [7] [%] | %max [8] [%] | %max [9] [%] | Ki [10] [nM] | Ki [11] [nM] | AD50 (Mus musculus [12]) [mg/kg] | AD50 (Mus musculus [13]) [mg/kg] | ED50 (Mus musculus [14]) [mg/kg] | ED50 (Mus musculus [15]) [mg/kg] | Activity (Mus musculus [18]) [%] | IC50 [19] [nM] | IC50 [20] [nM] | IC50 [21] [nM] | also measured |
| --- | --- | --- | --- | --- | --- | --- | --- | --- | --- | --- | --- | --- | --- | --- | --- | --- | --- | --- | --- | --- |
| NS(=O)(=O)c1ccc(-c2cc(C3CC4CCC3N4)cnc2F)cc1 (racemic) | 5 | 0 | 19 | 18 | 5 | 4 | 1.8 | 0 | 0 | > 2000 | 0.94 | 1 | 0.0009 | – | – | – | – | – | – | – |
| Clc1ccc([C@H]2CC3CCC2N3)cn1 (mixture of isomers) | – | – | – | – | – | – | 150 | 97 | 131 | – | – | – | – | 0.001 | 0.004 | – | – | – | – | ED50 (Mus musculus [16]): 0.006 mg/kg; ED50 (Mus musculus [17]): 0.004 mg/kg |
| O=[N+]([O-])c1ccc(-c2cc(C3CC4CCC3N4)cnc2F)cc1 (racemic) | – | – | – | 55 | 9 | 6 | 6 | 4 | 0 | > 2000 | 0.009 | 0.12 | 0.003 | 0.22 | 0.21 | 5 | 32000 | 3200 | 7900 | – |
| N#Cc1ccc(-c2cc(C3CC4CCC3N4)cnc2F)cc1 (racemic) | 0 | 0 | 18 | 49 | 17 | 8 | 3 | 6 | 0 | > 2000 | 0.19 | – | – | – | – | 4 | 98000 | 11000 | 7000 | inhibition in vivo at 10 mg/kg (Mus musculus [22]): 24% |
| c1cnc2cc3c(cc2n1)[C@@H]1CNC[C@H]3C1 [VARENICLINE] | – | – | 10 | – | – | 38 | 74 | 66 | 13 | – | – | 0.47 | 0.0002 | 2.1 | 2.8 | 11 | – | – | – | – |
| NC(=O)c1ccc(-c2cc(C3CC4CCC3N4)cnc2F)cc1 (racemic) | – | – | 60 | 54 | 36 | 6 | 17 | 8 | 3.5 | 1870 | 0.12 | – | 0.009 | – | 4.2 | 16 | 35000 | 1500 | 35000 | inhibition in vivo at 2 mg/kg (Mus musculus [23]): 1% |
| O=S(=O)(c1ccc(-c2cc(C3CC4CCC3N4)cnc2F)cc1)C(F)(F)F (racemic) | – | 0 | – | 42 | 15 | 7 | 1.8 | 1.9 | 0 | > 2000 | 0.03 | – | 1.6 | 4.2 | – | 3 | – | – | – | inhibition in vivo at 10 mg/kg (Mus musculus [22]): 50% |
| CS(=O)(=O)c1ccc(-c2cc(C3CC4CCC3N4)cnc2F)cc1 (racemic) | 12 | 1 | 1 | 33 | 25 | – | 3 | 0 | 0 | – | 0.17 | 2.6 | 0.018 | – | – | 6 | – | 2800 | 11000 | – |
| Fc1ncc(C2CC3CCC2N3)cc1-c1ccc(C(F)(F)F)cc1 (racemic) | 5 | 0 | 6 | 3 | 4 | 8 | 4 | 0 | 0 | > 2000 | 0.44 | 6 | – | – | – | – | 4000 | 6000 | 5000 | – |
